The list is not random: actives were taken first. Their share in the collection is about 3%.
S1P3 ag – S1P3 (human) receptor agonism | Q99500 | S1P3 NFAT-BLA reporter cells, FRET ratio; relative to 1 µM S1P, basal subtracted | activation, % at 4.5 µM | actives 0.1% (n = 60,000) | AID 373;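 active means activation above the screen-wide mean plus 3 SD, cut at about 4.5% in these data, passing the limit was not always enough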
Target sequence (Q99500 whole entry, looked up): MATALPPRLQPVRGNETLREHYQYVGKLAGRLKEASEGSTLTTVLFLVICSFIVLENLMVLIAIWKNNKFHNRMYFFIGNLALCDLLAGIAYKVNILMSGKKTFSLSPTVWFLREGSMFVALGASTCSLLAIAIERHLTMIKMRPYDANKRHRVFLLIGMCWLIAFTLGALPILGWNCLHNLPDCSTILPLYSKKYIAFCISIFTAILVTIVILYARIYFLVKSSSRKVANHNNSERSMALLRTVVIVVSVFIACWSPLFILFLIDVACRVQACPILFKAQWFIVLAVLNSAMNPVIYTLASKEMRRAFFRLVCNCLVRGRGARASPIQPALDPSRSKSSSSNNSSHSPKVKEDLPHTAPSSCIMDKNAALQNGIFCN
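Measure – % activation relative to 1 µM S1P (100%), per plate · System – stable CHO line with human S1P3, Gα16, NFAT-BLA reporter · Timing – cells plated overnight, compound 4 h 37 °C, substrate 2 h RT · Technique – fluorescent BLA substrate, ex 405 nm, em 460/535 nm ratio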
HTR1A agonist – 5-HT1a (human) receptor agonism | activation, % at 10 µM | actives 0.56% (n = 65,000) | P08908 | CHO 5-HT1a Ga15 NFAT-bla reporter, FRET ratio; 0% basal, 100% maximal reference agonist;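 active means activation above the screen-wide mean activation plus 3 SD, cut at about 19% in these data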
HTR1E antagonist – 5-HT1E (human) receptor antagonism | actives 0.99% (n = 65,000) | P28566 | CHO 5-HT1E Ga15 NFAT-bla reporter, FRET, antagonist | AID 571 | inhibition, % at 6 µM;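 active means inhibition above a set limit, the mean inhibition across every tested compound plus 3 SD, cut at about 29% in these data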;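 further: signal is the 460 over 535 nm emission ratio of beta-lactamase substrate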
HTR1E agonist – agonists of human 5-HT1E serotonin receptor; P28566; CHO 5-HT1E Ga15 NFAT-bla reporter, FRET; 0% DMSO wells, 100% control agonist wells; activation, % at 6 µM; actives 0.69% (n = 65,000);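 active means activation above a set limit, the screen-wide mean activation plus 3 SD, cut at about 8.5% in these data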
S1P1 ag-PAM – activates or potentiates agonism at human S1P1 receptor. P21453. S1P1 CRE-bla cells, forskolin, beta-lactamase FRET, potentiator mode; S1P1 agonist co-added at EC20, 2 nM; 100% = saturating reference agonist, 0% = basal. activation, % at 9.5 µM. actives 0.57% (n = 56,000). AID 449;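 active means activation above a cutoff set at the mean activation of all tested compounds plus 3 SD, cut at about 54% in these data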;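 further: forskolin at 4 µM as EC80 and the EC20 agonist is SEW2871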
5HT1a antag – 5-HT1a (human) receptor antagonism; CHO 5-HT1a Ga15 NFAT-bla reporter, antagonist mode; inhibition, % at 10 µM; actives 0.68% (n = 62,000);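 active means inhibition above the mean of all tested compounds plus 3 SD, cut at about 43% in these data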;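 further: receptor stimulated by 5-CT agonist at 100 nM near EC80; beta-lactamase reporter measured by ratiometric fluorescence of a cleavable substrate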
Of the large screens only hits and unclear results are named; the others gave an inactive call.

CCSc1nc(C)c(CC)c(C)c1C(N)=O	none
O=C(O)c1ccccc1C(=O)N1CC=C(c2ccccc2)CC1	HTR1E agonist 12
Cc1ccc2c(c1)c1c(n2CC(O)Cn2c(C)nc3ccccc32)C(=O)CCC1 (centres undefined)	HTR1A agonist 73
CCOC(=O)c1ccc(NC(=O)CN2CCc3ccccc3C2)cc1	none
CCOC(=O)c1[nH]c(C)c(C(=O)Nc2cc(OC)ccc2OC)c1C	HTR1E antagonist 49
O=C1CCCC2=C1C(c1ccccc1)CC(=O)N2c1ccccc1 (centres undefined)	none
CCn1c(N2CCN(CC(=O)Nc3cccc(C)c3C)CC2)nc2ccccc21	none
O=c1[nH]nc2n1CCCCC2	none (no result: 5HT1a antag)
NC(=O)c1cc2ccc(O)cc2oc1=NCc1ccccc1	HTR1A agonist 86, HTR1E agonist 26
Cc1cccc(N2CCN(C(=O)c3ccc(Cl)c(S(=O)(=O)NCc4ccco4)c3)CC2)c1C	HTR1E agonist 16
Cc1ccc(-n2c(=O)c(C#N)cc3c(=O)n4ccccc4nc32)cc1	HTR1A agonist 30
COC(=O)C1=CN(C(C)C)C=C(C(=O)OC)C1c1cccc(OC)c1	HTR1A agonist 22.9
O=C(CSc1nc2ccsc2c(=O)n1-c1ccccc1)N1CCCC1	none (no result: S1P3 ag, S1P1 ag-PAM)
Cc1cccc2cc(C#N)c(N3CCN(C)CC3)nc12	HTR1E agonist 23.4
CCc1c(C)nc2ncnn2c1NCCc1ccc(OC)cc1	S1P1 ag-PAM 55
COc1ccc(S(=O)(=O)Nc2ccccc2C(=O)NCc2ccco2)cc1Br	none
COc1ccc(OC)c(CNC(=O)C2CCCN(C(=O)N(C)C)C2)c1 (centres undefined)	none
Cc1cc(C)nc(SC2=CS(=O)(=O)c3ccccc32)n1	none
OC1(c2cccc(C(F)(F)F)c2)CCN(c2ncnc3c2[nH]c2ccc(F)cc23)CC1	HTR1E antagonist 35, S1P1 ag-PAM 100
C=CCc1ccccc1OCC(O)Cn1ccnc1C (centres undefined)	none
CCOC(=O)C1(CC)NC(c2ccc(N(C)C)cc2)C2C(=O)N(C)C(=O)C21 (centres undefined)	none
CC1(C)CNC(=O)C=C(c2ccccc2)C1	none
O=C1c2oc3ccc(F)cc3c(=O)c2C(c2cccc(O)c2)N1CCCN1CCOCC1 (centres undefined)	HTR1E agonist 30.1
OC(COc1ccc2c(c1)CCC2)CN1CCN(c2ccccc2F)CC1 (centres undefined)	5HT1a antag 44.1
COC(=O)c1ccc(CSc2nc3ccccc3c(=O)n2-c2ccc(OC)c(OC)c2)o1	HTR1E antagonist 31.0
CCOc1ccccc1N1CCN(Cc2cccc(OC)c2O)CC1	none (no result: S1P1 ag-PAM)
O=C(CC1Sc2ccccc2NC1=O)Nc1cccc(C(=O)O)c1 (centres undefined)	none
O=C(NCCCN1CCOCC1)c1csc2c1CCCC2	none
CCOC(=O)c1ccc(N=c2sc(C(=O)OC)cc(=O)n2C2CC2)cc1	none
N=c1sccn1CC(=O)Nc1cccc(Oc2ccccc2)c1	5HT1a antag 46.2
COc1ccccc1N1CCN(Cc2cc(Br)c(O)c3ncccc23)CC1	HTR1E antagonist 38.0, HTR1E agonist 13.8, 5HT1a antag 64.7
CCCN1Cc2cccc(C(=O)Nc3ccc(N4CCN(CC)CC4)cc3)c2C1=O	none
CC1(C2(O)CC(c3ccccc3)ON2)CCCCC1 (centres undefined)	HTR1E antagonist 36.7 (no result: 5HT1a antag)
COc1ccc(C2=CC(c3ccc(OC)c(OC)c3)n3nnnc3N2)c(OC)c1 (centres undefined)	HTR1E antagonist 29
CCOc1ccc(-c2nc(-c3ccncc3)no2)cc1OCC	S1P3 ag 54, S1P1 ag-PAM 111
CC(C)(C)n1nnnc1C(c1cccc(C#N)c1)N1CCN2CCCC2C1 (centres undefined)	none
CCCS(=O)(=O)N1CCCC(C(=O)NCCN(CC)c2ccccc2)C1 (centres undefined)	none
COC(=O)C1=C(C)N(CCC2=CCCCC2)C(=O)C1	none
Cc1ncc(CO)c2c1OC(C)(C)OC2	HTR1A agonist 27
COC(=O)C1=CN(CCCN2CCCC2=O)C=C(C(=O)OC)C1c1ccccc1C(F)(F)F	HTR1A agonist 25.2
COc1ccc2[nH]c3c(c2c1)CN(C)CC3	HTR1A agonist 102.3, HTR1E antagonist 28.7
COc1ccccc1C(=O)NCCCN1CCCC1=O	none
CCC(c1nnnn1Cc1ccc2c(c1)OCO2)N1CCN(c2ccccc2)CC1 (centres undefined)	none
COc1cc2c(cc1OC)C1=C(C#N)CN(CC(=O)O)CN1CC2	HTR1E antagonist 32.7
Cc1ccc(Nc2cc(C)nn2-c2nc(C)cc(C)n2)cc1	none
CCCCCn1c(NCc2ccco2)nc2ccccc21	HTR1E agonist 22.5

Screening data (PubChem BioAssay)
